This sample holds only a part of the variants without activity.
B1: tRNA (parent)
chain: GUUCCGUUGGCGUAAUGGUAACGCGUCUCCCUCCUAAGGAGAAGACUGCGGGUUCGAGUCCCGUACGGAACG

Variants of: B1
Experiment: yeast fitness relative to wild type (ratio to wild type); higher = fitter; tRNA-Arg(CCU), competitive growth, 37 C, YPD
Method in brief: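 Amplicons of the tRNA-Arg(CCU) gene were sequenced, 100-nucleotide paired-end, from the start population and from each end population of a pooled yeast competition. The competition, in six parallel replicates, lasted 24 hours in YPD at 37°C. Fitness relative to wild type was calculated from changes in genotype frequencies. Genotypes had to have ≥ 100 starting reads, and estimates < 0.5 were set to 0.5.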

Q: With GUUCAGUUGGCGUAAGGGUACCGUGUCUCACUCCUAAGGAGAAGACUGCGGGUUCGAGUCCCGUACGGAACG [C5A U16G A21C C24U C30A] as the variant, how does the yeast fitness read?
A: 0.618

Q: Which yeast fitness does the source give for GUUCAGUUGGCGUAAUGGUAACGCGUCUCCCUCCUAAGGAGAAGACUGCGGGUCCGAGUCUUGUACGGUACG [C5A U54C C61U C62U A69U] here?
A: 0.546

Q: For GUUCGGUUGGCGUCAUGGUAACGCGUCUUCCUGCUAAGGAGAAGACUGCGGGUUCGAGUCCCGUACGGAACG [C5G A14C C29U C33G], which yeast fitness is on record?
A: ≤ 0.5

Q: Which yeast fitness does the source give for GUUCGGUUGGCGUCAUGAUAGCGCGUCUCCCUCCUUAGGAGAAGUCUGCGGGUUCGAGUCCCGUACGGAACG [C5G A14C G18A A21G A36U A45U] here?
A: ≤ 0.5

Q: Which yeast fitness does the source give for GUUCAGUUGGCGUAAAGGUAAGGCGUCUCACUCCUAAGGAGAAGACUGCGGGUUCGAGUCCCGUACGGAACG [C5A U16A C22G C30A] here?
A: ≤ 0.5

Q: Which yeast fitness does the source give for GUUCAGUUGGCGUAAUGGUAACGCGACUCCCUCCUAAGGAGAAGACUGCGGGUUCGAGUCCCGUAAGGAACG [C5A U26A C66A] here?
A: ≤ 0.5

Q: For GUUCAGUUGGCGGAAUGGUAACGGGUCUCCAUCCUAAGGAGAAGACUGCGGGUUCGAGUCCGGAACGGAACG [C5A U13G C24G C31A C62G U64A], which yeast fitness is on record?
A: ≤ 0.5

Q: For GUUCAGUUGGCGUAAUGGUAACGCGUCUCCCUCCGAAGGAGAAGACUGCGGGUUCGAGUGCCGUACGGAACG [C5A U35G C60G], which yeast fitness is on record?
A: ≤ 0.5

Q: Which yeast fitness does the source give for GUUCAGUUGGCGUAAUGGUAACGCGUCUCCCUCCUAAGGAGAAGACUGCGGGUACGAGUCCCGUACGGAACG [C5A U54A] here?
A: 0.699

Q: For GUUCGGUUGGCGUCAUGGUAACGCGUCUCCCUCCUAGGGAGAAGACUGCGGGUUCGAGUCCGGUACGGUACG [C5G A14C A37G C62G A69U], which yeast fitness is on record?
A: ≤ 0.5

Q: For GUUCAGUUGGCGUAAUGGUAACGCGUCUCCCUCCCUAGGAGAAGACUGCGGGUUCGAGUCCCGUACGGAACG [C5A U35C A36U], which yeast fitness is on record?
A: 0.57

Q: Which yeast fitness does the source give for GUUCAGUUGGCGGGAUGGUAACGCGUCUCCCACCUAAGGAGUAGACUGCGGAUACGAGUGCCGUACGGAACG [C5A U13G A14G U32A A42U G52A U54A C60G] here?
A: ≤ 0.5

Q: Which yeast fitness does the source give for GUUCAGUUGGCGUAAAGGUAACGCGUCUCCCUCCUAAGGAGAAGGCUGCAGGUUCGAGUCUCGUACGGAACG [C5A U16A A45G G50A C61U] here?
A: ≤ 0.5

Q: With GUUCAGUUGGCGUAAUGGCAACGCGUCUCCCUCCUAAGGAGAAGACUGCGGGUUCGAGUCCCGUACGGAACG [C5A U19C] as the variant, how does the yeast fitness read?
A: 1.08

Q: With GUUCGGUUGGCGUCAUGGUAACGCGUCUACGUCCUAAGGAGAAGACUGCGGGUACGAGUCCCGUACGGAUCG [C5G A14C C29A C31G U54A A70U] as the variant, how does the yeast fitness read?
A: 0.545

Q: With GUUCAGUUGGCGUAAUGGUAACGCGUCUCCCUCCCAAGGAGAAGACUGCGGGUUCGAGUCCCGUAUGGAACG [C5A U35C C66U] as the variant, how does the yeast fitness read?
A: 0.579

Q: Which yeast fitness does the source give for GUUCAGUUGGCGUAAUGGUAACGCGACUCCCUCCUAAGGAGAAGACUGCGCGUUCGAGUCGCGUACGGAACG [C5A U26A G51C C61G] here?
A: ≤ 0.5

Q: With GUUCAGUUGGCGUAAUGGUAACGCGUCUCCCUCCCAAGGAGAAAACUCCGGGUUGGAGUCCCGUAUGGAUCG [C5A U35C G44A G48C C55G C66U A70U] as the variant, how does the yeast fitness read?
A: 0.558

Q: With GUUCAGUUGGCGUAAUGGCAACGCGUUUGCCUCAUAAGGAGCAGACUGCGGGUACGAGUCCCGUACGGAACG [C5A U19C C27U C29G C34A A42C U54A] as the variant, how does the yeast fitness read?
A: ≤ 0.5

Q: With GUUCAGUUGGCGCAAUGGUAACGCGUCUUCCUCCUAAGGAGAAGACUGCGGGUUUAAGUCCCGUACGGAACG [C5A U13C C29U C55U G56A] as the variant, how does the yeast fitness read?
A: ≤ 0.5

Q: For GUUCAGUUGGCGUAACGGUAAUGCGUCUCCCUCCUAAGGAGAAGACUGCGGGUUCGAGUCCCAUACGGAACG [C5A U16C C22U G63A], which yeast fitness is on record?
A: 0.553

Q: Which yeast fitness does the source give for GUUCAGUUGGCGUAAUGGUAACGCGUCUCCCCCCUCAGGAGAAGACUGCGAGUUCGAGUCCCGUACGGAACG [C5A U32C A36C G51A] here?
A: 0.59

Q: With GUUCAGUUGGCGUAAUGGUAACGCGUCUCCCUCCUAAGGAGAAGACUGCGGGUUCGAGUCCCGAACGGAACG [C5A U64A] as the variant, how does the yeast fitness read?
A: 0.766

Q: With GUUCAGUUGGCGUAAUGGUAACGCGUCUCCCUCCUAAGGAGAAGACUGCGGGUUCGAGUCCCGCACGGAACG [C5A U64C] as the variant, how does the yeast fitness read?
A: 0.96

Q: With GUUCAGUUGGCGUAAUGGUAACGCGUCUCCCUCCUAAGGAGAAGACCGCGGGUUCGAGUCCCGUACGGAACG [C5A U47C] as the variant, how does the yeast fitness read?
A: 0.85

Q: Which yeast fitness does the source give for GUUCAGUUGGCGUAAUGGUAACGCGUCUCCCUCCUAAGGAGAAGACCGCGGGUUCGAGUCCCGUACGGAGCG [C5A U47C A70G] here?
A: 0.705

Q: With GUUCAGUUGGCGUAAUGGUAACGCGUCUCCCUCCCAAGGAGAAGACUGCGGGUUCGAGUCCCGUACGGAACG [C5A U35C] as the variant, how does the yeast fitness read?
A: 0.869

Q: Which yeast fitness does the source give for GUUCAGUUGGCGUAAUGGUAACGCGCCUCCCUCCUAAGGAGAAGACUGCGGGUUCGAGUCCCGUACGGAACG [C5A U26C] here?
A: 0.954

Q: For GUUCAGUUGGCGUAAUGGUAACGCGUCUCCCUCCCAAGGAGAAAACUCCGGGUUGGAGUCCCGUACGGACCG [C5A U35C G44A G48C C55G A70C], which yeast fitness is on record?
A: ≤ 0.5

Q: For GUUCAGUUGGCGUAAUGGCAAGGAGUCUCCCUCCUAAGCAGAAGCCUGCGGGUUCGAGUCCCGUACGGAACG [C5A U19C C22G C24A G39C A45C], which yeast fitness is on record?
A: 0.596

Q: For GUUCGGUUGGCGUCAUGGUAACGCGUCUCCGUCCUAAGGAGAAGACUGCGGGUUCAAGUCCCGUACGGAUCG [C5G A14C C31G G56A A70U], which yeast fitness is on record?
A: ≤ 0.5

Q: For GUUCAGUUGGCGUAAUGGUAACGCGUCCCCCUCCUAAGGAGAAGACUGCGGGUUCGAGUCCCGUACGGAACG [C5A U28C], which yeast fitness is on record?
A: 0.784

Q: Which yeast fitness does the source give for GUUCAGUUGGCGUAAUGGCAACGCGUCUCCCUCGUAAGGAGAAGACUGCGGGUUAGAGUCCCGGACGGCACG [C5A U19C C34G C55A U64G A69C] here?
A: 0.598

Q: For GUUCAGUUGGCGUAAUGGCAACGCGUCUCCCUCCUAAGGAGAAGACUGCAGGUUAGAGUCCCGUAAGGAACG [C5A U19C G50A C55A C66A], which yeast fitness is on record?
A: ≤ 0.5

Q: Which yeast fitness does the source give for GUUCAGUUGGCGAAAUGGUAACGCGUCUCCCUCCAAAGGAGAAGACUGCGGGUUCGAGCCCCGUACGGAUCG [C5A U13A U35A U59C A70U] here?
A: 0.58

Q: With GUUCGGUUGGCGUCAUGGUAACGCGUCUCCCUCCUAGGGAGAAGACUGCGGGUUCGAGUCCCGUACGGAACG [C5G A14C A37G] as the variant, how does the yeast fitness read?
A: ≤ 0.5

Q: Which yeast fitness does the source give for GUUCAGUUGGCGUAAUGGUAACGCGACUCCCUCCUAAGGAGAUGACUGCGGGUUCGAGUCCCGUUCGGAACG [C5A U26A A43U A65U] here?
A: ≤ 0.5
